Measured values taken from ChEMBL document CHEMBL1124900, “Synthesis of substituted 7,12-dihydropyrido[3,2-b:5,4-b']diindoles: rigid planar benzodiazepine receptor ligands with inverse agonist/antagonist properties” (J Med Chem, 1990).

Legend:
[1] = Partition coefficient (logP); format: physicochemical; conditions: octanol/water
Outline: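 Crude octanol/water log P calculated from tabulated fragmentation constants; for one hydroxy analogue also determined experimentally.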

Mus musculus [2] = assay: Convulsant effects in mice treated with PTZ (40 mg/kg) dose; format: functional
[3] = target: GABA-A receptor; anion channel; assay: In vitro inhibition of [3H]flunitrazepam binding to rat GABA-A Benzodiazepine receptor; format: protein-complex assay
[4] = target: GABA-A receptor; anion channel; assay: In vitro potency measured against [3H]diazepam at the benzodiazepine receptor in rat
Outline: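 Male Sprague-Dawley rats (175-250 g); cerebral cortex homogenized in 50 mM Tris-HCl pH 7.4 and washed by repeated centrifugation at 2000g. Membranes incubated with 2 nM [3H]diazepam for 60-90 min at 0-4 °C, then filtered. Nonspecific binding defined with 10 µM flunitrazepam. Six or more concentrations; IC50 from Hill plots; mean of at least three determinations.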

Mus musculus [5] = assay: Antagonism of Diazepam (2.5 mg/kg) anticonvulsant effects in mice treated with PTZ (80 mg/kg); format: functional
Outline: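 Male NIH mice in groups of 10 received graded ip doses in Emulphor/saline 1:9, or vehicle. Diazepam 2.5 mg/kg ip followed 15 min later, then PTZ 80 mg/kg 15 min after that. ED50 is the dose antagonizing diazepam's protection against tonic/clonic convulsions in 50% of mice. Highest dose tested was 30 or 40 mg/kg.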

IC50 [4] | Compound | other results
6 nM | Fc1ccc2[nH]c3c4c5ccccc5nc-4c[nH]c3c2c1 | ED50 (Mus musculus [2]): > 30 mg/kg; logP [1]: 4.01
> 4000 nM | c1ccc(COc2cccc3[nH]c4c5c6ccccc6nc-5c[nH]c4c23)cc1 | 
578 nM | Oc1cccc2[nH]c3c4c5ccccc5nc-4c[nH]c3c12 | 
19 nM | Brc1ccc2c(c1)[nH]c1c3c4ccccc4nc-3c[nH]c12 | ED50 (Mus musculus [2]): > 40 mg/kg; logP [1]: 4.73; ED50 (Mus musculus [5]): > 40 mg/kg
> 4000 nM | c1ccc(COc2ccc3c(c2)[nH]c2c3ncc3[nH]c4ccccc4c32)cc1 | 
8 nM | COc1ccc2c(c1)[nH]c1c3c4ccccc4nc-3c[nH]c12.Cl | ED50 (Mus musculus [2]): 7 mg/kg; logP [1]: 4.04; ED50 (Mus musculus [5]): 3.9 mg/kg
83 nM | Cc1cccc2c1[nH]c1c3c4ccccc4nc-3c[nH]c12 | 
224 nM | Cc1ccc2[nH]c3c4c5ccccc5nc-4c[nH]c3c2c1 | 
> 5000 nM | Cc1cccc2[nH]c3c4c5ccccc5nc-4c[nH]c3c12 | 
750 nM | Brc1ccc2[nH]c3c4c5ccccc5nc-4c[nH]c3c2c1 | 
157 nM | Cn1c2ccccc2c2[nH]cc3nc4ccccc4c-3c21 | 
28 nM | Brc1cccc2c1[nH]c1c3c4ccccc4nc-3c[nH]c12 | 
8 nM | Cc1ccc2c(c1)[nH]c1c3c4ccccc4nc-3c[nH]c12 | ED50 (Mus musculus [2]): > 40 mg/kg; logP [1]: 4.53; ED50 (Mus musculus [5]): > 40 mg/kg
250 nM | COc1cccc2[nH]c3c4c5ccccc5nc-4c[nH]c3c12 | 
6 nM | Oc1ccc2c(c1)[nH]c1c3c4ccccc4nc-3c[nH]c12 | ED50 (Mus musculus [2]): > 40 mg/kg; logP [1]: 0.95; ED50 (Mus musculus [5]): > 40 mg/kg
114 nM | Oc1ccc2[nH]c3c4c5ccccc5nc-4c[nH]c3c2c1 | ED50 (Mus musculus [2]): > 40 mg/kg; ED50 (Mus musculus [5]): > 40 mg/kg
1600 nM | c1ccc(COc2ccc3[nH]c4c5c6ccccc6nc-5c[nH]c4c3c2)cc1 | 

Continued, compound first:

Compound | IC50 [4] | other results
c1ccc2c(c1)[nH]c1c2ncc2[nH]c3ccccc3c21 |  | logP [1]: 3.87
CC(C)(C)C(=O)Oc1ccc2c(c1)[nH]c1c3c4ccccc4nc-3c[nH]c12 |  | ED50 (Mus musculus [2]): 17.5 mg/kg; IC50 [3]: 200 nM
O=S(=O)(O)c1ccc2[nH]c3c(ncc4[nH]c5ccc(S(=O)(=O)O)cc5c43)c2c1 | 5000 nM | 
Brc1ccc2[nH]c3c(ncc4[nH]c5ccc(Br)cc5c43)c2c1 | > 320 nM | 
Nc1ccc2[nH]c3c[nH]c4c5cc(Cl)ccc5nc-4c3c2c1 | > 350 nM | 
Clc1ccc2c(c1)[nH]c1c2ncc2[nH]c3ccccc3c21 |  | ED50 (Mus musculus [2]): > 30 mg/kg; logP [1]: 4.58
Brc1ccc2[nH]c3cnc4c5ccccc5[nH]c4c3c2c1 | 6 nM | 
Cn1c2ccccc2c2c3nc4ccccc4c-3[nH]cc21 | 1140 nM | 
CCc1nc2c3ccccc3[nH]c2c2c1[nH]c1ccccc12 | 250 nM | 
Clc1ccc2[nH]c3c[nH]c4c5cccc(Cl)c5nc-4c3c2c1 | 310 nM | 
Nc1ccc2[nH]c3c[nH]c4c5ccccc5nc-4c3c2c1 | 44 nM | 
O=[N+]([O-])c1ccc2[nH]c3c[nH]c4c5cc(Cl)ccc5nc-4c3c2c1 | 1190 nM | 
O=[N+]([O-])c1ccc2[nH]c3c[nH]c4c5ccccc5nc-4c3c2c1 | 4 nM | 
O=[N+]([O-])c1ccc2[nH]c3c[nH]c4c5ccc(Cl)cc5nc-4c3c2c1 | 126 nM | 
Fc1ccc2c(c1)[nH]c1c3c4ccccc4nc-3c[nH]c12 |  | ED50 (Mus musculus [2]): > 30 mg/kg; logP [1]: 4.01; ED50 (Mus musculus [5]): > 30 mg/kg
Nc1ccc2[nH]c3c[nH]c4c5ccc(Cl)cc5nc-4c3c2c1 | 98 nM | 
